Sampled rows, rich in hits. Any-hit rate of the full collection: about 5.7%.
Calb FLC = affects C. albicans growth with fluconazole; C. albicans CaCi-2 (fluconazole-resistant clinical isolate) + fluconazole, Alamar Blue growth, 48 h; growth inhibition, % (concentration not given with the values); 300,000 compounds, 0.57% hits;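 active = growth inhibition above about 58% in most replicates, limit read from the data, passing the limit was not always enough; inconclusive = exactly half the replicates above a set limit; inactive = most replicates below a set limit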;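 also: all wells also contain fluconazole at 8 µg/ml as a sub-toxic cotreatment; 0% = median of DMSO wells and 100% = median of geldanamycin control wells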
T cruzi repl = blocks replication of Trypanosoma cruzi; inhibition, % (no concentration beside the values); T. cruzi beta-gal in NIH3T3, luminescence, 90 h; AID 1885; 300,000 compounds, 1.4% hits;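 active = mean inhibition across valid replicates above about 55%, limit read from the data; inconclusive = mean below that limit but half or more replicates reach it; inactive = mean below it, under half of replicates reach it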;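 also: signal also drops with host cell toxicity which is not excluded here; 0% = plate median of DMSO wells and 100% = zero luminescence signal; higher percent means less beta-gal luminescence so fewer parasites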
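Assay system: NIH/3T3 host cells with β-galactosidase reporter T. cruzi; input: 5,000 host fibroblasts per well; compound: single 50 nL compound addition per well in DMSO; timing: ≥90 h infection period, 3 h prior cell attachment; measured by: GalScreen β-gal luminescence, detergent lysis, 60 min; evaluation: percent inhibition of parasite-derived β-gal signal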
Beta apoptosis = beta cell apoptosis inhibition | INS-1E cytokine-induced death, ATP luminescence, 48 h; percent of positive-control rescue, neutral wells zero | protection from apoptosis, % (test concentration not listed) | 300,000 compounds, 0.8% hits | AID 435005;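 active = Every replicate reaches about 75%, or at least half do and their mean reaches it too, limit read from the data; inconclusive = At least half of replicates reach the limit but their mean does not; inactive = Under half of replicates reach the limit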;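 also: 0% = cytokine-treated negative control wells and 100% = positive control rescue; higher means more ATP so stronger rescue from cytokine killing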
Mdm2-MdmX inh = disrupts the human Mdm2-MdmX interaction. SaOS-2 split-luciferase Mdm2/MdmX complementation, luminescence. 330,000 compounds, 3% hits. O15151+Q00987. inhibition, % at 8 µM. AID 485346;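 active = inhibition of at least 50% at 8 µM in the primary screen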
Target sequence (O15151 whole entry, looked up): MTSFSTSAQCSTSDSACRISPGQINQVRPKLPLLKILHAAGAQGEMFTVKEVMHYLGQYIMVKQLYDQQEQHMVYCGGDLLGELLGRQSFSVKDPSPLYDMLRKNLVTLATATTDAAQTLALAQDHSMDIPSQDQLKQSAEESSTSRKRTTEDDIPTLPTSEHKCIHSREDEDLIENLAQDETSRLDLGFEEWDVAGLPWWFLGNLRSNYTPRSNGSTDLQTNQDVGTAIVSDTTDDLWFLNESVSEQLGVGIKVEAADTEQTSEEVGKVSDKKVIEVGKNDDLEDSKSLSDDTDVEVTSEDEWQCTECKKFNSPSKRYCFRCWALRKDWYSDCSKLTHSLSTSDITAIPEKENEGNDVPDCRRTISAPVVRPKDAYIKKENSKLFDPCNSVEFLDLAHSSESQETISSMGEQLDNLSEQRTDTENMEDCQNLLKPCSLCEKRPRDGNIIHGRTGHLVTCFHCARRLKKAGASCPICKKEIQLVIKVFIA
Target sequence (Q00987 whole entry, looked up): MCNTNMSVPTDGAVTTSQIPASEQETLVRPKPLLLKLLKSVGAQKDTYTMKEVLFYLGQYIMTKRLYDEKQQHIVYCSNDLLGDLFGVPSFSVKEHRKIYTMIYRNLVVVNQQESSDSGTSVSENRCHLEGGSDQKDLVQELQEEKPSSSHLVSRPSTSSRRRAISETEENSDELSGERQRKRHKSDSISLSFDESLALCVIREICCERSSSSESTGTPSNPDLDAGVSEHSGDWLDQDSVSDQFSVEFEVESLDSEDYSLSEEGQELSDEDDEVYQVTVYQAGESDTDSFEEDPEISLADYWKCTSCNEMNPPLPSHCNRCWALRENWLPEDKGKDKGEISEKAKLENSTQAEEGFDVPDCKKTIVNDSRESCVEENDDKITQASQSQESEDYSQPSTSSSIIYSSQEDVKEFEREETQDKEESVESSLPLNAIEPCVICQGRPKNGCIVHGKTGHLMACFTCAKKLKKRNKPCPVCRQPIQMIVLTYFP
SKKanGAS inh = blocks kanamycin growth of S. pyogenes SKKanGAS strain | BacTiter-Glo, 6 h | inhibition, % at 7.5 µM | 300,000 compounds, 1.3% hits;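 active = mean replicate score, as percent of positive control median, at least 50; inconclusive = mean below 50 but one replicate at or above 50; inactive = mean and every replicate below 50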;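 also: strain carries kanamycin resistance gene driven by streptokinase promoter and grows in 40 µg/ml kanamycin; loss of luminescence reflects streptokinase promoter inhibition or plain growth inhibition; 0% = median of DMSO wells and 100% = positive control at its reference dose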
CSC inhib = blocks cancer stem cells; cancer stem cell-like cells viability, luminescence; inhibition, % at 7.5 µM; 300,000 compounds, 1.1% hits; AID 2717; in the data active = inhibition above about 75%; inconclusive = no clear call, values can overlap the other calls; tested in HMLE shEcad cells
Mdm2-MdmX conf = human Mdm2/MdmX binding inhibition, confirmed | luminescent assay | 10,000 compounds, 55% hits | shares compounds with Mdm2-MdmX inh | inhibition, % at 8 µM | AID 489028; in the data active = inhibition above about 40%
Full FLuc ctr = inhibits full-length luciferase, flagging false Mdm2/MdmX hits; 6,200 compounds, 77% hits; SaOS-2 full-length luciferase counterscreen, luminescence; AID 504607; shares compounds with Mdm2-MdmX inh; inhibition, % at 8 µM;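 active = mean inhibition at 8 µM reaching about 37%, which flags the compound as non-specific, limit read from the data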;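 also: p53-null SaOS-2 cells with luciferase driven by a doxycycline-inducible promoter; compound on cells about two nights before reading with doxycycline added after day one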
Numbers without * were called inactive; ? = inconclusive; / = no result shown.

SMILES | Calb FLC | T cruzi repl | Beta apoptosis | Mdm2-MdmX inh | SKKanGAS inh | CSC inhib | Mdm2-MdmX conf | Full FLuc ctr
COCCNCC#CCOc1ccc(OC)cc1 | -8 | 4 | -8 | -3 | -6 | -11 | / | /
COc1ccc(-c2coc3cc4oc(=O)cc(-c5ccccc5)c4cc23)cc1F | 2 | 22 | 20 | 84* | 1 | -6 | 58* | 55*
Cc1ccccc1N1C(=O)C2ON(c3ccccc3)C(c3ccco3)C2C1=O (stereo not drawn) | -5 | -18 | 2 | 22 | 2 | -8 | / | /
Cc1ccc(C(=O)NNC(=O)c2ccc(S(=O)(=O)N3CCCCC3)cc2)cc1 | / | / | -6 | 1 | / | -1 | / | /
COc1cccc(CC2(CO)CCCN(Cc3ccccc3-c3ccco3)C2)c1 (stereo not drawn) | -16 | 26 | 6 | -5 | 6 | 23 | / | /
C[C@@H]1CN([C@@H](C)CO)C(=O)Cc2cc(NS(=O)(=O)c3cn(C)cn3)ccc2O[C@@H]1CN(C)C(=O)Nc1ccccc1 | / | / | -4 | 17 | / | 0 | / | /
COc1ccc(Cl)cc1NC(=O)C(C)N1CCN(c2ccccn2)CC1 (stereo not drawn) | 7 | -19 | 3 | 22 | -2 | 6 | / | /
CCN1N=C(C)C=C(c2ccccc2)n2c1nc1ccccc12 | 9 | 2 | -5 | 22 | -6 | -2 | / | /
CC1CCN(CCCNC(=O)c2ccc(N3CCCC3=O)cc2)CC1 | 0 | 28 | -4 | -27 | -18 | 0 | / | /
CC(C)(C)OC(=O)N1CCC(NC(=O)c2[nH]cnc2C(=O)Nc2ccc(Cl)cc2)CC1 | / | / | -8 | 52* | / | 89* | 53* | 53*
CN(c1ccc(O)cc1)c1nc(-c2cccs2)cs1 | 2 | -8 | -8 | -277 | 3 | -5 | / | /
Cc1ccc2cc(CN(CCCN(C)C)C(=S)NCc3ccccc3)c(=O)[nH]c2c1C | 28 | 41 | 0 | 55* | -4 | -2 | 31 | /
C#CCn1c(=NC(=O)c2ccc(S(=O)(=O)N3CCc4ccccc4C3)cc2)sc2cc(S(N)(=O)=O)ccc21 | -6 | 53 | 104* | 86* | 9 | / | 55* | 23
CCOC(=O)c1c(N)n(-c2ccc(N)cc2)c2nc3ccccc3nc12 | 26 | -3 | 3 | 17 | 14 | 1 | / | /
Cc1noc(-c2ccc(Cl)cc2)c1C(=O)O/N=C(\N)c1ccc(C(C)(C)C)cc1 | 1 | 41 | 39 | 100* | 8 | 171* | 98* | 60*
Clc1cccc(Nc2nc(-c3ccncc3)nc3ccccc23)c1 | 23 | 43 | 21 | 93* | -3 | 56 | 45* | 18
CCOc1ccc(C(C(=O)NCC2CCCO2)N(Cc2cccc(OC)c2)C(=O)c2snc(C(N)=O)c2N)cc1 (stereo not drawn) | 10 | -8 | -4 | 2 | -2 | -1 | / | /
COC(=O)C(Cc1ccccc1)NC(=O)CNC(=O)c1sc2ccccc2c1Cl (stereo not drawn) | 5 | 8 | -2 | 4 | 6 | -1 | / | /
O=C(c1cccc(Cl)c1)c1nn(-c2ccccc2)c(=O)cc1C(F)(F)F | 16 | -12 | 107* | 77* | -8 | 57 | 32 | /
COc1cc(C(=O)NC(=S)Nc2nc(-c3ccc(F)cc3)cs2)cc(OC)c1OC | 5 | -3 | 3 | 21 | -6 | -1 | / | /
COc1ccc(CCn2c(C)cc(C(=O)CSc3nnnn3-c3ccccc3)c2C)cc1 | -17 | 16 | 1 | 28 | -1 | 0 | / | /
CC(C)(CN1CCC(Cc2ccccc2)CC1)NS(=O)(=O)c1ccccc1 | ? | 30 | / | 21 | -5 | / | / | /
COc1cc2c(-c3ccc4cc[nH]c4c3)c(-c3ccc(C#N)cc3)oc(=O)c2cc1OC | / | / | 27 | 59* | / | 39 | 35 | 52*
CCCCCCN(C(=O)CCCCCN1C(=O)NC(c2cccc([N+](=O)[O-])c2)C(C(=O)OCc2ccccc2)=C1C)C(C(=O)NCCCC)c1ccc(OCC(=O)OC)c(C(=O)OC)c1 (stereo not drawn) | 1 | 39 | 0 | 85* | 28 | -43 | -14 | /
Cc1c(C#N)c(NC(=O)CCl)n(Cc2ccc(F)cc2)c1C | -16 | 15 | -4 | 89* | 0 | 15 | 51* | 43*
